Assays:
L1210 [1] = experiment: Putrescine(PUT) levels in L1210 cells after 48 hr of treatment with the compound at the dose of 10 uM; type: functional, Mus musculus
In short: (§1)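 Log-phase L1210 cells treated 48 h, washed twice in ice-cold incomplete medium, extracted with 0.6 N perchloric acid and freeze-fractured three times. Polyamines are quantified by HPLC. PUT, SPD and SPM are expressed as percent of untreated control.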

L1210 [2] = experiment: Putrescine(PUT) levels in L1210 cells after 48 hr of treatment with the compound at the dose of 100 MicroM; type: functional, Mus musculus; in short: as §1
L1210 [3] = experiment: Spermidine(SPD) levels in L1210 cells after 48 hr of treatment with the compound at the dose of 10 uM; type: functional, Mus musculus; in short: as §1
L1210 [4] = experiment: Spermidine(SPD) levels in L1210 cells after 48 hr of treatment with the compound at the dose of 100 uM; type: functional, Mus musculus; in short: as §1
L1210 [5] = experiment: Spermine(SPM) levels in L1210 cells after 48 hr of treatment with the compound at the dose of 10 uM; type: functional, Mus musculus; in short: as §1
L1210 [6] = experiment: Spermine(SPM) levels in L1210 cells after 48 hr of treatment with the compound at the dose of 100 uM; type: functional, Mus musculus; in short: as §1
L1210 [7] = experiment: Growth inhibition of L1210 cells was measured in the presence of nine different concentrations: 0,0.03,0.1,0.3,1,3,10,30, and 100 uM after 48 hours; type: functional, cell-based; conditions: Mus musculus, L1210, 48 h
In short: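 L1210 leukemia cells were kept in log growth in RPMI-1640 with 10% FBS, HEPES-MOPS and 1 mM aminoguanidine at 37 °C under 5% CO2. Cultures at 0.5-1.0 × 10^5 cells/mL were dosed with filtered aqueous compound and counted by Coulter counter at 48 h, then reseeded and counted again at 96 h.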

[8] = target: T1, Ornithine decarboxylase (Mus musculus) (UniProt P00860); experiment: Effect of compound on Ornithine decarboxylase (ODC) […] in L1210 cells; type: cell-based
T1 sequence (whole entry): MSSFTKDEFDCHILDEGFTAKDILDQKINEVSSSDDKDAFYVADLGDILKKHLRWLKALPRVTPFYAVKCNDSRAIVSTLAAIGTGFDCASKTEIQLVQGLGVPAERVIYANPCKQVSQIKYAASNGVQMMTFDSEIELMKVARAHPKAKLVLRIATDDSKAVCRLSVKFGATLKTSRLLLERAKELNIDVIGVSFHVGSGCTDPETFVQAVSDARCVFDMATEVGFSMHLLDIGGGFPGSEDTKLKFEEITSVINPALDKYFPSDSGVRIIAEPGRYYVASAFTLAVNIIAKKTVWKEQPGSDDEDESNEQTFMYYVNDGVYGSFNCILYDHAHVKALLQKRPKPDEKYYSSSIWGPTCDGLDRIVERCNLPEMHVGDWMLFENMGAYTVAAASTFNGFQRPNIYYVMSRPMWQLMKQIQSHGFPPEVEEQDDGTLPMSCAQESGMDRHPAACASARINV
In short: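 L1210 cells treated 4 h at 1 µM, with an additional arm at 10 µM for 4 h. ODC activity is expressed as percent of untreated control. Each run includes untreated cells as negative control and a DEHSPM-treated positive control. Values are the mean of at least three experiments.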

L1210 [9] = experiment: Effect of compound on Spermidine/Spermine N'-Acetyltransferase (SSAT) in L1210 cells; type: cell-based
In short: (§2)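 L1210 cells treated 48 h at 10 µM, or 2 µM for DENSPM. SSAT is quantified as [14C]-N1-acetylspermidine formed from spermidine and [14C]acetyl-CoA. Values are the mean of at least three experiments.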

[10] = test system: S-adenosylmethionine decarboxylase (Mus musculus); experiment: Effect of compound on S-Adenosyl-methionine decarboxylase in L1210 cells; design: unit not given here
L1210 [11] = experiment: Putrescine(PUT) levels in L1210 cells after 48 hr of treatment with the compound at the dose of 2 uM; type: functional, Mus musculus; in short: as §1
L1210 [12] = experiment: Spermidine(SPD) levels in L1210 cells after 48 hr of treatment with the compound at the dose of 2 uM; type: functional, Mus musculus; in short: as §1
L1210 [13] = experiment: Spermine(SPM) levels in L1210 cells after 48 hr of treatment with the compound at the dose of 2 uM; type: functional, Mus musculus; in short: as §1
L1210 [14] = experiment: Growth uM after 48 hours; type: functional, cell-based; conditions: Mus musculus, L1210, 48 h
L1210 [15] = experiment: Growth uM after 96 hours; type: functional, cell-based; conditions: Mus musculus, L1210, 96 h
L1210 [16] = experiment: Ki was estimated by competitive inhibition of [3H]SPD transport by L1210 cells; type: functional, cell-based, Mus musculus
In short: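 L1210 cells incubated 20 min at 37 °C in medium with 1-10 µM [3H]spermidine, alone or with 10, 25 or 50 µM analogue. Cells are then washed with cold medium containing 1 mM SPD, digested in NaOH at 60 °C and counted by scintillation. Ki is taken from substrate-competitive inhibition kinetics; values are means of two or three experiments.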

L1210 [17] = experiment: Effect of compound on Spermidine/Spermine N'-Acetyltransferase(SSAT) in L1210 cells; type: cell-based; in short: as §2
L1210 [18] = experiment: Putrescine(PUT) levels in L1210 cells after 48 hr of treatment with the compound at the dose of 200 uMicroM; type: functional, Mus musculus; in short: as §1
L1210 [19] = experiment: Putrescine(PUT) levels in L1210 cells after 48 hr of treatment with the compound at the dose of 40 uM; type: functional, Mus musculus; in short: as §1
L1210 [20] = experiment: Spermidine(SPD) levels in L1210 cells after 48 hr of treatment with the compound at the dose of 200 uM; type: functional, Mus musculus; in short: as §1
L1210 [21] = experiment: Spermidine(SPD) levels in L1210 cells after 48 hr of treatment with the compound at the dose of 40 uM; type: functional, Mus musculus; in short: as §1
L1210 [22] = experiment: Spermine(SPM) levels in L1210 cells after 48 hr of treatment with the compound at the dose of 200 uM; type: functional, Mus musculus; in short: as §1
L1210 [23] = experiment: Spermine(SPM) levels in L1210 cells after 48 hr of treatment with the compound at the dose of 40 uM; type: functional, Mus musculus; in short: as §1
L1210 [24] = experiment: Putrescine(PUT) levels in L1210 cells after 48 hr of treatment with the compound at the dose of 0.15 uM; type: functional, Mus musculus; in short: as §1
L1210 [25] = experiment: Putrescine(PUT) levels in L1210 cells after 48 hr of treatment with the compound at the dose of 0.75 uM; type: functional, Mus musculus; in short: as §1
L1210 [26] = experiment: Spermidine(SPD) levels in L1210 cells after 48 hr of treatment with the compound at the dose of 0.15 uM; type: functional, Mus musculus; in short: as §1
L1210 [27] = experiment: Spermidine(SPD) levels in L1210 cells after 48 hr of treatment with the compound at the dose of 0.75 uM; type: functional, Mus musculus; in short: as §1
L1210 [28] = experiment: Spermine(SPM) levels in L1210 cells after 48 hr of treatment with the compound at the dose of 0.15 uM; type: functional, Mus musculus; in short: as §1
L1210 [29] = experiment: Spermine(SPM) levels in L1210 cells after 48 hr of treatment with the compound at the dose of 0.75 uM; type: functional, Mus musculus; in short: as §1
[30] = in the assay text read “1 uM” for “10 uM”

| Structure (SMILES) | Activity [8] | Activity [10] | Activity (L1210 [1]) | Activity (L1210 [3]) | Activity (L1210 [5]) | IC50 (L1210 [14]) [nM] | IC50 (L1210 [15]) [nM] | Ki (L1210 [16]) [nM] | Activity (L1210 [17]) | further results |
| --- | --- | --- | --- | --- | --- | --- | --- | --- | --- | --- |
| CCNCCCNCCCNCCCNCC [BIS(ETHYL)NORSPERMINE] | 7 | 42 |  |  |  |  |  |  |  | Activity (L1210 [1]; [30]): 66; Activity (L1210 [2]): 0; Activity (L1210 [3]; [30]): 46; Activity (L1210 [4]): 6; Activity (L1210 [5]; [30]): 94; Activity (L1210 [6]): 30; IC50 (L1210 [7]): 20000 nM; Activity (L1210 [9]): 1470 |
| CCNCC[C@H](O)CNCCCCNC[C@@H](O)CCNCC [IVOSPEMIN] | 17 | 52 | 3 | 4 | 53 | 2000 | 60 | 2400 | 114 | Activity (L1210 [11]): 3; Activity (L1210 [12]): 11; Activity (L1210 [13]): 62 |
| CCNC[C@H](O)CNCCCNC[C@@H](O)CNCC | 61 |  |  |  |  |  |  |  |  |  |
| CCNC[C@@H](O)CNCCCNC[C@H](O)CNCC | 35 |  |  |  |  |  |  |  |  |  |
| CCNCC[C@@H](O)CNCCCCNC[C@H](O)CCNCC | 55 | 68 |  |  |  | 40000 | 80 | 1700 | 102 | Activity (L1210 [18]): 4; Activity (L1210 [19]): 5; Activity (L1210 [20]): 13; Activity (L1210 [21]): 19; Activity (L1210 [22]): 104; Activity (L1210 [23]): 107 |
| CCNCCCCNCCCCNCCCCNCC [DIETHYLHOMOSPERMINE] | 7 | 41 | 3 | 1 | 57 |  |  |  | 110 | Activity (L1210 [24]): 97; Activity (L1210 [25]): 49; Activity (L1210 [26]): 91; Activity (L1210 [27]): 40; Activity (L1210 [28]): 110; Activity (L1210 [29]): 101 |
